Results taken from ChEMBL document CHEMBL2407075, “Sulphonamido-quinoxalines: search for anticancer agent” (Eur J Med Chem, 2013).

Columns and labels:
Format in all cases: functional
UO-31 = assay: Growth inhibition of human UO31 cells assessed as cell growth at 10^-4 M after 48 hrs by sulforhodamine B assay; settings: UO-31, 48 h, read-out: Activity
SNB-19 [1] = assay: Growth inhibition of human SNB19 cells assessed as cell growth at 10^-4 M after 48 hrs by sulforhodamine B assay; settings: SNB-19, 48 h, read-out: Activity
SF-295 = assay: Growth inhibition of human SF295 cells assessed as cell growth at 10^-4 M after 48 hrs by sulforhodamine B assay; settings: SF-295, 48 h, read-out: Activity
SF-268 [2] = assay: Growth inhibition of human SF268 cells assessed as cell growth at 10^-4 M after 48 hrs by sulforhodamine B assay; settings: SF-268, 48 h, read-out: Activity
HOP-62 = assay: Growth inhibition of human HOP62 cells assessed as cell growth at 10^-4 M after 48 hrs by sulforhodamine B assay; settings: HOP-62, 48 h, read-out: Activity
How it was run: (§1)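 Five-dose screen at NCI. Cells in RPMI 1640 with 5% FBS and 2 mM L-glutamine, seeded at 5000–40,000 cells/well and grown 24 h at 37 °C, 5% CO2 before dosing, with time-zero plates TCA-fixed. Drug diluted from DMSO stock to 0.01, 0.1, 1, 10 and 100 µM final, 48 h. Cells fixed with cold TCA (10% final), stained with 0.4% SRB and read at 515 nm. Percent growth from Tz, control and test absorbances; GI50, TGI and LC50 from dose-response curves.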

RPMI-8226 [3] = assay: Growth inhibition of human RPMI8226 cells assessed as cell growth at 10^-4 M after 48 hrs by sulforhodamine B assay; settings: RPMI-8226, 48 h, read-out: Activity
RPMI-8226 [4] = assay: Growth inhibition of human RPMI8226 cells assessed as cell growth at 10^-5 M after 48 hrs by sulforhodamine B assay; settings: RPMI-8226, 48 h, read-out: Activity
RXF 393 = assay: Growth inhibition of human RXF393 cells assessed as cell growth at 10^-6 M after 48 hrs by sulforhodamine B assay; settings: RXF 393, 48 h, read-out: Activity
MDA-MB-435 = assay: Growth inhibition of human MDA-MB-435 cells assessed as cell growth at 10^-6 M after 48 hrs by sulforhodamine B assay; settings: MDA-MB-435, 48 h, read-out: Activity
[5] = Growth inhibition of human EKVX cells assessed as cell growth at 10^-6 M after 48 hrs by sulforhodamine B assay; settings: read-out: Activity; how it was run: as §1
TK-10 = assay: Growth inhibition of human TK10 cells assessed as cell growth at 10^-7 M after 48 hrs by sulforhodamine B assay; settings: TK-10, 48 h, read-out: Activity
A498 [6] = assay: Growth inhibition of human A498 cells assessed as cell growth at 10^-7 M after 48 hrs by sulforhodamine B assay; settings: A498, 48 h, read-out: Activity
How it was run: (§2)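 Five-dose NCI-60 run (0.01, 0.1, 1, 10 and 100 µM, as 10-fold dilutions from a DMSO stock made at 400× the top final level). Cells were grown in RPMI 1640 with 5% FBS and 2 mM glutamine and plated for 24 h. They were then exposed for 48 h at 37 °C and 5% CO2. TCA fixation was followed by SRB staining with A515 read-out. Percent growth was taken relative to time-zero and control plates.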

IGROV-1 = assay: Growth inhibition of human IGROV1 cells assessed as cell growth at 10^-7 M after 48 hrs by sulforhodamine B assay; settings: IGROV-1, 48 h, read-out: Activity
Malme-3M = assay: Growth inhibition of human MALME-3M cells assessed as cell growth at 10^-7 M after 48 hrs by sulforhodamine B assay; settings: read-out: Activity
U-251 = assay: Growth inhibition of human U251 cells assessed as cell growth at 10^-7 M after 48 hrs by sulforhodamine B assay; settings: U-251, 48 h, read-out: Activity
SF-539 = assay: Growth inhibition of human SF539 cells assessed as cell growth at 10^-7 M after 48 hrs by sulforhodamine B assay; settings: SF-539, 48 h, read-out: Activity
SNB-19 [7] = assay: Growth inhibition of human SNB19 cells assessed as cell growth at 10^-7 M after 48 hrs by sulforhodamine B assay; settings: SNB-19, 48 h, read-out: Activity
SF-268 [8] = assay: Growth inhibition of human SF268 cells assessed as cell growth at 10^-7 M after 48 hrs by sulforhodamine B assay; settings: SF-268, 48 h, read-out: Activity
NCI-H460 = assay: Growth inhibition of human NCI-H460 cells assessed as cell growth at 10^-7 M after 48 hrs by sulforhodamine B assay; settings: NCI-H460, 48 h, read-out: Activity
A498 [9] = assay: Growth inhibition of human A498 cells assessed as cell growth at 10^-8 M after 48 hrs by sulforhodamine B assay; settings: A498, 48 h, read-out: Activity; how it was run: as §2
786-0 [10] = assay: Growth inhibition of human 786-0 cells assessed as cell growth at 10^-8 M after 48 hrs by sulforhodamine B assay; settings: 786-0, 48 h, read-out: Activity; how it was run: as §2
SK-OV-3 = assay: Growth inhibition of human SKOV3 cells assessed as cell growth at 10^-8 M after 48 hrs by sulforhodamine B assay; settings: SK-OV-3, 48 h, read-out: Activity
UACC-257 = assay: Growth inhibition of human UACC257 cells assessed as cell growth at 10^-8 M after 48 hrs by sulforhodamine B assay; settings: UACC-257, 48 h, read-out: Activity
SK-MEL-28 = assay: Growth inhibition of human SK-MEL-28 cells assessed as cell growth at 10^-8 M after 48 hrs by sulforhodamine B assay; settings: SK-MEL-28, 48 h, read-out: Activity
HCT-116 = assay: Growth inhibition of human HCT116 cells assessed as cell growth at 10^-8 M after 48 hrs by sulforhodamine B assay; settings: HCT-116, 48 h, read-out: Activity; how it was run: as §1
NCI-H322M = assay: Growth inhibition of human NCI-H322M cells assessed as cell growth at 10^-8 M after 48 hrs by sulforhodamine B assay; settings: read-out: Activity
NCI-H23 = assay: Growth inhibition of human NCI-H23 cells assessed as cell growth at 10^-8 M after 48 hrs by sulforhodamine B assay; settings: NCI-H23, 48 h, read-out: Activity
786-0 [11] = assay: Growth inhibition of human 786-0 cells after 48 hrs by sulforhodamine B assay; settings: 786-0, 48 h, read-out: LC50 (the source's name)
How it was run: (§3)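 Adherent cells in RPMI 1640 with 5% FBS and 2 mM L-glutamine were plated at 5000–40,000 cells/well and grown 24 h. Five concentrations (0.01–100 µM, DMSO stock) were added for 48 h at 37 °C. Cells were fixed with cold TCA (10% final) and stained with SRB, read at 515 nm. GI50 came from log concentration–growth curves against time-zero and control plates.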

UACC-62 = assay: Growth inhibition of human UACC62 cells after 48 hrs by sulforhodamine B assay; settings: UACC-62, 48 h, read-out: LC50 (the source's name)
COLO 205 = assay: Growth inhibition of human COLO205 cells after 48 hrs by sulforhodamine B assay; settings: COLO 205, 48 h, read-out: LC50 (the source's name); how it was run: as §3

Compound | growth at 100 µM (UO-31) [%] | growth at 100 µM (SNB-19 [1]) [%] | growth at 100 µM (SF-295) [%] | growth at 100 µM (SF-268 [2]) [%] | growth at 100 µM (HOP-62) [%] | growth at 100 µM (RPMI-8226 [3]) [%] | growth at 10 µM (RPMI-8226 [4]) [%] | growth at 1 µM (RXF 393) [%] | growth at 1 µM (MDA-MB-435) [%] | growth at 1 µM [5] [%] | growth at 0.1 µM (TK-10) [%] | growth at 0.1 µM (A498 [6]) [%] | growth at 0.1 µM (IGROV-1) [%] | growth at 0.1 µM (Malme-3M) [%] | growth at 0.1 µM (U-251) [%] | growth at 0.1 µM (SF-539) [%] | growth at 0.1 µM (SNB-19 [7]) [%] | growth at 0.1 µM (SF-268 [8]) [%] | growth at 0.1 µM (NCI-H460) [%] | growth at 0.01 µM (A498 [9]) [%] | also measured
O=S(=O)(Nc1ccc(Cl)cc1)c1ccc2nc(-c3ccccc3)c(-c3ccccc3)nc2c1 | 75 | 83 | 77 | 76 | 44 | 40 | -45 | 98 | 92 | 91 | 99 | 76 | 101 | 99 | 94 | 96 | 96 | 98 | 105 | 75 | growth at 0.01 µM (786-0 [10]): 97%; growth at 0.01 µM (SK-OV-3): 95%; growth at 0.01 µM (UACC-257): 94%; growth at 0.01 µM (SK-MEL-28): 97%; growth at 0.01 µM (HCT-116): 96%; growth at 0.01 µM (NCI-H322M): 93%; growth at 0.01 µM (NCI-H23): 97%; CC50 (786-0 [11]): > 100 µM; CC50 (UACC-62): > 100 µM; CC50 (COLO 205): > 100 µM
O=S(=O)(Nc1ccccn1)c1ccc2nc(-c3ccccc3)c(-c3ccccc3)nc2c1 | 59 | 62 | 40 | 64 | 39 | 27 | -48 | 96 | 91 | 89 | 99 | 87 | 104 | 107 | 97 | 94 | 93 | 91 | 106 | 88 | growth at 0.01 µM (786-0 [10]): 100%; growth at 0.01 µM (SK-OV-3): 97%; growth at 0.01 µM (UACC-257): 96%; growth at 0.01 µM (SK-MEL-28): 101%; growth at 0.01 µM (HCT-116): 97%; growth at 0.01 µM (NCI-H322M): 96%; growth at 0.01 µM (NCI-H23): 95%; CC50 (786-0 [11]): > 100 µM; CC50 (UACC-62): > 100 µM; CC50 (COLO 205): 100 µM
